Source: ChEMBL document CHEMBL1124776, “Studies on hindered phenols and analogues. 2. 1,3-Benzoxathioles having SRS-A inhibiting activity” (J Med Chem, 1990)
In brackets after ≈: the same amount, converted by molar mass.

Legend:
[1] = organism: Rattus norvegicus; test: LPO-lowering activity was estimated by the IC50 value of compound in rat liver microsomal lipid peroxidation; type: functional
Procedure, shortened: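 Rat liver microsomes were reacted with compound plus cysteine (500 μM) and ferrous sulfate (5 μM), following the ferrous sulfate/cysteine method. Lipid peroxide was measured by the thiobarbituric acid method. IC50 (μg/mL) is the concentration giving 50% inhibition of lipid peroxide formation.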

[2] = organism: Cavia porcellus; test: Evaluated for inhibition of the formation and release of SRS-A in isolated guinea pig ileum; type: functional
Procedure, shortened: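 Guinea pig (Hartley, male) lung slices from sensitized animals were preincubated with compound for 15 min, then challenged with albumin antigen. SRS-A formed and released was bioassayed by superfusion over isolated guinea pig ileum. IC50 (μM) came from a least-squares regression of percent inhibition against dose, with 95% confidence limits by Fieller's equation.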

[3] = test system: superoxide radical (cell-free, no organism); test: The concentration of compound required to inhibit generation of superoxide by 50 percent electrochemically
[4] = Rattus norvegicus, Liver, read-out: IC50

Compound	IC50 [1, 4]	IC50 [2]	Q1/2 [3]	IC50 [1]
CCCCCCC1Oc2c(C)c(C)c(O)c(C)c2S1 (stereo unspecified)	0.1 µg/mL (≈ 0.357 µM)	> 35.6 µM	1.6 mM	
CCCCCCCC1Oc2c(C)c(C)c(O)c(C)c2S1 (stereo unspecified)	< 0.1 µg/mL	> 33.9 µM	1.4 mM	
Cc1c(C)c2c(c(C)c1O)CCC(C)(CO)O2 (stereo unspecified)	0.3 µg/mL (≈ 1.27 µM)		2 mM	
Cc1c(C)c2c(c(C)c1O)CCC(C)(C)O2 [APC-100]	< 0.1 µg/mL		2.4 mM	
Cc1c(C)c2c(c(C)c1O)SC(CCC(=O)O)O2 (stereo unspecified)	> 1 µg/mL	> 37.2 µM	1.8 mM	
Oc1ccc2c(c1)SCO2	> 1 µg/mL	> 64.8 µM	6.2 mM	
Cc1c(C)c2c(c(C)c1O)SC(C)O2 (stereo unspecified)	< 0.1 µg/mL	2.1 µM	1.6 mM	
Cc1c(C)c2c(c(C)c1O)SC(c1ccccc1)O2 (stereo unspecified)	< 0.1 µg/mL	6.6 µM	2.4 mM	
CC1Oc2cc(C(C)(C)C)c(O)cc2S1 (stereo unspecified)	0.1 µg/mL (≈ 0.446 µM)	11.2 µM		
Cc1c(C)c2c(c(C)c1O)SC(CCC(N)=O)O2 (stereo unspecified)	0.3 µg/mL (≈ 1.12 µM)	3.1 µM	2.3 mM	
Cc1c(C)c2c(c(C)c1O)SCO2	< 0.1 µg/mL	2.4 µM	1.3 mM	
CCCCC1Oc2c(C)c(C)c(O)c(C)c2S1 (stereo unspecified)	< 0.1 µg/mL	11.9 µM	1.6 mM	
Cc1c(C)c2c(c(C)c1O)CCC(C)(C(=O)O)O2 (stereo unspecified) [TROLOX]	> 1 µg/mL		1.9 mM	
CC(C)(C)c1cc(/C=C2\CCOC2=O)cc(C(C)(C)C)c1O		147 µM		
CCCCCCCCCCCCCCCCCCCC1Oc2c(C)c(C)c(O)c(C)c2S1 (stereo unspecified)	> 1 µg/mL		1.8 mM	
NC1=NN(c2cccc(C(F)(F)F)c2)CC1 [BW-755C]		136 µM		
CCCC1Oc2c(C)c(C)c(O)c(C)c2S1 (stereo unspecified)	< 0.1 µg/mL	3.8 µM	1.4 mM	
Cc1cc(C(C)(C)C)c(O)c(C(C)(C)C)c1 [BUTYLATED HYDROXYTOLUENE]			0.45 mM	
VITAMIN E [listing 1 of 2 here]				> 1 µg/mL
CCC1Oc2c(C)c(C)c(O)c(C)c2S1 (stereo unspecified)	< 0.1 µg/mL	4.5 µM	1.3 mM	
Cc1c(C)c2c(c(C)c1O)SC(CCCO)O2 (stereo unspecified)	0.1 µg/mL (≈ 0.393 µM)	1.5 µM	2.2 mM	
VITAMIN E [listing 2 of 2 here]			4.4 mM	
